Laboratory results reported in ChEMBL document CHEMBL1127795, “Small-molecule immunostimulants. Synthesis and activity of 7,8-disubstituted guanosines and structurally related compounds” (1994).
Several values for one entry are separate records, joined by “and”; a condition that tells them apart may be missing. Identical values can stand only once.

Columns and labels:
Mus musculus [1] = species on record: Mus musculus; experiment: Augment antibody response of B cells to sheep red blood cell (SRBC) challenge (adjuvanticity); assay type: functional; conditions: read-out: ED50 (the source's name)
Method in brief: (§1)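 CBA/CaJ spleen cells depleted of T cells with anti-T cell monoclonal antibody (1:1000, 30 min, 4 °C) then complement (37 °C, 45 min). Cultured ± 0.1% SRBC antigen in serum-containing medium with compound from zero to 10⁻³ M for 4 d. Plaque-forming cells counted in agarose with guinea pig complement. ED50 and maximal response relative to a concurrent standard.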

Mus musculus [2] = experiment: In vivo natural killer cell response in splenocytes of mice injected with 2 mg subcutaneous dose. % lysis of YAC-1 cells at effector: target ratio of 200:1; assay type: functional
Method in brief: (§2)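 Mice dosed subcutaneously with 2 mg compound, with sesame oil as the vehicle control. Splenocytes were harvested 48 h after dosing and assayed in a 4-h ⁵¹Cr-release test against 5 × 10⁴ labelled YAC-1 cells at four effector:target ratios. Results are mean % lysis ± one standard deviation, 3–5 mice per group.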

Mus musculus [3] = species on record: Mus musculus; experiment: Percent of maximum response was tested to augment the antibody response of B cells to sheep red blood cell challenge; assay type: functional; method in brief: as §1
YAC-1 [4] = experiment: Percent of maximum response was tested for its ability to stimulate the natural killer response in murine in vitro cell assays; assay type: functional, Mus musculus
Mus musculus [5] = species on record: Mus musculus; experiment: Percent of maximum response was tested for its ability to act as B-cell mitogens (mitogenicity); assay type: functional
Method in brief: (§3)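 CBA/CaJ mouse spleen cells (1 × 10⁵/0.2 mL) exposed to graded compound concentrations, dissolved in water or DMSO and diluted in medium, for 24 h. [³H]thymidine then added for a further 24 h; incorporation by scintillation counting. ED50 and maximal response expressed relative to a concurrently run standard (loxoribine in most cases).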

Mus musculus [6] = species on record: Mus musculus; experiment: Ability to act as B-cell mitogens; assay type: functional; conditions: read-out: ED50 (the source's name); method in brief: as §3
Mus musculus [7] = experiment: In vivo natural killer cell response in splenocytes of mice injected with 2 mg subcutaneous dose. % lysis of YAC-1 cells at effector: target ratio of 100:1; assay type: functional; method in brief: as §2
YAC-1 [8] = experiment: Stimulation of natural killer (NK) response in Yac-1 cell line (mouse, lymphoma); assay type: functional; conditions: read-out: ED50 (the source's name)
Mus musculus [9] = experiment: In vivo natural killer cell response in splenocytes of mice injected with 2 mg subcutaneous dose. % lysis of YAC-1 cells at effector: target ratio of 50:1; assay type: functional; method in brief: as §2
Mus musculus [10] = species on record: Mus musculus; experiment: Effective dose for its ability to act as B-cell mitogens (mitogenicity); Neg indicates a response lower than vehicle control; assay type: functional; method in brief: as §3
Mus musculus [11] = species on record: Mus musculus; experiment: Tested to augment the antibody response of B cells to sheep red blood cell (SRBC) challenge (adjuvanticity); Neg indicates a response lower than vehicle control; assay type: functional, cell-based; method in brief: as §1
YAC-1 [12] = experiment: Stimulation of natural killer (NK) response in Yac-1 cell line (mouse, lymphoma); Neg indicates a response lower than vehicle control; assay type: functional, cell-based

Structure (SMILES)	EC50 (Mus musculus [1])	Ratio (Mus musculus [2])	Max response (Mus musculus [3])	Max response (YAC-1 [4])	Max response (Mus musculus [5])	EC50 (Mus musculus [6])	Ratio (Mus musculus [7])	EC50 (YAC-1 [8])	Ratio (Mus musculus [9])	ED50 (Mus musculus [10])	ED50 (Mus musculus [11])	ED50 (YAC-1 [12])
Nc1nc(O)c2c(n1)n(C1OC(CO)[C@@H](O)[C@H]1O)c(=O)n2Cc1ccc([N+](=O)[O-])cc1 (stereo not given in full)	40 µM	27.4 and 9.9	147%	50%	16%	50 µM	20.7	48 µM	15.8			
Nc1nc(O)c2c(n1)n(C1OC(CO)[C@@H](O)[C@H]1O)c(=O)n2Cc1ccc(Cl)c(Cl)c1 (stereo not given in full)			55%	15%	0%			110 µM		Negative	Negative	
C=CCn1c(=O)n([C@@H]2O[C@H](CO)[C@H]3OC(C)(CCC(=O)OCC)O[C@H]32)c2nc(N)nc(O)c21 (stereo not given in full)	139 µM		44%	19%	0%			150 µM		Negative		
CCCn1c(=O)n(C2CCC(COC(C)=O)O2)c2nc(NC(C)=O)nc(O)c21 (stereo not given)	154 µM		100%	0%	11%	80 µM						Negative
C=CCn1c(=O)n([C@@H](CO)OC(CO)CO)c2nc(N)nc(O)c21			0%		6%	37 µM					Negative	
Nc1nc(O)c2c(n1)n(C1OC(CO)[C@@H](O)[C@H]1O)c(=O)n2CC(=O)c1ccc(Cl)cc1 (stereo not given in full)	1620 µM		23%		0%					Negative		
CCCCCCCCCCn1c(=O)n(C2OC(CO)[C@@H](O)[C@H]2O)c2nc(N)nc(O)c21 (stereo not given in full)			0%		0%					Negative	Negative	
C=CCn1c(=O)n(CCc2ccc(OC)c(OC)c2)c2nc(N)nc(O)c21			0%								Negative	
C=CCn1c(=O)n([C@@H]2O[C@H](CO)[C@H]3OC(C)(CCC(=O)NC)O[C@H]32)c2nc(N)nc(O)c21 (stereo not given in full)			9%	0%	0%					Negative	Negative	Negative
CCCn1c(=O)n(C2OC(COP(=O)([O-])[O-])[C@@H](O)[C@H]2O)c2nc(N)nc(O)c21.[Li+].[Li+] (stereo not given in full)	15 µM		76%	15%	57%	82 µM						Negative
Cc1nc2nc3c(c(O)n2n1)n(CCN1CCCCC1)c(=O)n3C1OC(CO)[C@@H](O)[C@H]1O (stereo not given in full)			1%	0%	0.1%					Negative	Negative	Negative
Nc1nc(O)c2nc(S)n(COCCO)c2n1			0%	26%				3 µM			Negative	
C=CCN1C(=C(C(=O)OCC)C(=O)OCC)N([C@H]2OC(CO)[C@H]3OC(C)(C)O[C@H]32)c2nc(N)nc(O)c21 (stereo not given in full)			0%								Negative	
